Source: ChEMBL document CHEMBL1158766, “Sesquiterpenoids from Saussurea laniceps” (2005)

Columns and labels:
[1] = Inhibition of lipopolysaccharide-induced mouse B cell proliferation assessed as [3H]TdR incorporation at 10 uM
[2] = Inhibition of concanavalin A-induced mouse T cell proliferation assessed as [3H]TdR incorporation at 1 uM; assay type: functional
In short: (§1)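 Mouse spleen cells (4 × 10^6/well) were stimulated with ConA at 5 µg/mL alongside compound at 1 × 10^-7 to 1 × 10^-4 M, then cultured for 48 h at 37 °C in 5% CO2. [3H]TdR (0.25 µCi/well) was added for the final 6 h, and uptake was read by liquid scintillation counting. Counts are means ± SD from three independent experiments, compared with controls by Student t-test.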

[3] = Inhibition of concanavalin A-induced mouse T cell proliferation assessed as [3H]TdR incorporation at 10 uM; assay type: functional
In short: as §1

[4] = Inhibition of lipopolysaccharide-induced mouse B cell proliferation assessed as [3H]TdR incorporation at 1 uM
[5] = Inhibition of lipopolysaccharide-induced mouse B cell proliferation assessed as [3H]TdR incorporation at 0.1 uM
[6] = Inhibition of concanavalin A-induced mouse T cell proliferation assessed as [3H]TdR incorporation at 100 uM; assay type: functional
In short: as §1

[7] = Inhibition of concanavalin A-induced mouse T cell proliferation assessed as [3H]TdR incorporation at 0.1 uM; assay type: functional
In short: as §1

[8] = Inhibition of lipopolysaccharide-induced mouse B cell proliferation assessed as [3H]TdR incorporation at 100 uM

Row | Compound | Activity [1] [cpm] | Activity [2] [cpm] | Activity [3] [cpm] | Activity [4] [cpm] | Activity [5] [cpm] | Activity [6] [cpm] | Activity [7] [cpm] | Activity [8] [cpm]
1 | C=C(C)C(=O)O[C@H]1CC(=C)[C@@H]2C[C@@H](O)C(=C)[C@@H]2[C@H]2OC(=O)[C@@H](C)[C@@H]21 | 20600 | 36100 | 30600 | 31100 | 34800 | 40 | 33800 | 80
2 | C=C1C[C@H](O)C[C@]2(C)CC[C@@](O)(C(=C)CO)C[C@@H]12 | 30.8 | 31500 | 28300 | 33600 | 36100 | 12100 | 39800 | 17200
3 | C=C(CO)C(=O)O[C@H]1CC(=C)[C@@H]2C[C@@H](O)C(=C)[C@@H]2[C@H]2OC(=O)[C@@H](C)[C@@H]21 | 34900 | 43800 | 13400 | 29800 | 24300 | 30 | 46300 | 30
